Screening data (PubChem)
H9c2 TAG inh = triacylglycerol accumulation inhibition; inhibition, % at 12.5 µM; 230,000 compounds, 0.66% hits; H9c2 cells, Nile Red lipid (TAG) fluorescence; cells loaded with 200 µM oleic acid;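 active means pattern-corrected inhibition of lipid staining of at least 50% with the nuclear-stain viability signal not falling by more than 50%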
sPLA2-III inh = Blocks human group III sPLA2 activity | Q9NZ20 | 370,000 compounds, 0.56% hits | QFRET BODIPY PC-A2 liposome hydrolysis, fluorescence | inhibition, % at 12.2 µM;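 active means inhibition above mean plus 3 SD of compounds lying within the high and low control bounds, cut at about 19% in these data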
Target sequence (Q9NZ20 whole entry, looked up): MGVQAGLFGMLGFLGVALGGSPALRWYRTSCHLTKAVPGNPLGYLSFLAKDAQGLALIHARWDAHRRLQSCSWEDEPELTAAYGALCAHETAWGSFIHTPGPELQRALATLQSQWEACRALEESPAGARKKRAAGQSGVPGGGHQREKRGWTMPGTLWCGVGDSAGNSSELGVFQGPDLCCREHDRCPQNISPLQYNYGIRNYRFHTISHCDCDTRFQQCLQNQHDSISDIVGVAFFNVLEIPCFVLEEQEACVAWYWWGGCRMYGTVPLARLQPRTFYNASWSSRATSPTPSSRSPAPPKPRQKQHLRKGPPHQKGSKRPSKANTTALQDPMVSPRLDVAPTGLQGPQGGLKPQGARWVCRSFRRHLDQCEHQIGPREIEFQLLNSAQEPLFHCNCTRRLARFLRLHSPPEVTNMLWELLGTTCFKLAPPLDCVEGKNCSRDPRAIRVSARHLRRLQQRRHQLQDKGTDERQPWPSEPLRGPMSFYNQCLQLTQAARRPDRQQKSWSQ
Efflux pump inh = inhibitors of Candida antifungal efflux pumps expressed in yeast. S. cerevisiae Candida pump triplex, Nile Red efflux. inhibition, % at 10 µM. 330,000 compounds, 0.44% hits;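 active means plate passing quality check with inhibition over a set limit, or well fluorescence over plate mean plus 4 SD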;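 further: Nile Red retained in pooled yeast measured as flow cytometry median fluorescence; higher means more Nile Red kept so more efflux inhibition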
MT1-MMP act inh = inhibitors of human MT1-MMP activation | 360,000 compounds, 0.061% hits | AID 651647 | GFP/RFP ratio change, % at 20 µM | HT1080 RFP-PRO-GFP cells, GFP/RFP ratio fluorescence, overnight; percent of plate control window, DMSO zero | P50281;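 active means GFP/RFP ratio change of at least 30% with cell ATP level not reduced by more than half and red fluorescence within 50% of control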
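Assay system – RFP-PRO-GFP reporter HT1080 cells · Compound dosing – single dose of 20 µM compound, 1% DMSO final · Incubation – overnight compound exposure at 37 °C · Measure – GFP/RFP fluorescence ratio · Benchmarks – DMSO wells and RFP-L50D-GFP cells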
H9c2 TAG conf = triacylglycerol accumulation inhibition, confirmation. H9c2 lipid accumulation, Nile Red fluorescence; cells loaded with 200 µM oleic acid. shares compounds with H9c2 TAG inh. inhibition, % at 12.5 µM. AID 651629. 990 compounds, 71% hits;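 active means mean inhibition across replicates of 40% or more; inactive means mean inhibition below 40%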
A number is an active result; - = inactive; . = no result shown. The list is not random: actives were taken first. Their share in the collection is about 1.3%.

SMILES | H9c2 TAG inh | sPLA2-III inh | Efflux pump inh | MT1-MMP act inh | H9c2 TAG conf
Nc1[nH]c(C(=O)c2ccccc2)c(-c2ccccn2)c1C(=O)c1c[nH]c2ccccc12 | . | - | . | . | .
Cc1ccnc(N2C(=O)CSC2c2ccc(Cl)cc2)c1 (configuration not stated) | . | - | - | - | .
FC(F)Oc1ccc(-c2csc(NNC3=NCCCCC3)n2)cc1 | 119 | - | - | - | 125
CCOc1ccc(OCC)c(NC(=O)CN(c2ccc(C)cc2)S(=O)(=O)c2c(C)noc2C)c1 | 52.8 | - | - | - | 46.4
CCCc1[nH]n(-c2ccc([N+](=O)[O-])cc2)c(=O)c1C=NCCc1c[nH]c2ccccc12 | 63.1 | - | - | - | 64.9
O=C(NCCCCCCCN1CCCCCCC1)C(C1CCCCC1)C1CCCCC1 | 69.9 | - | . | - | 50.6
Cc1ccccc1NC(=O)CSc1nc(Nc2ccccc2)nc(N2CCOCC2)n1 | 53.7 | - | - | - | 46.1
COc1ccc(CNC(=O)C[C@H]2C[C@H](C(=O)N3CCCCC3)[C@@]3(CCc4ccccc4)c4[nH]c5ccc(Cl)cc5c4CCN3C2=O)cc1OC | 53.0 | - | - | - | 84.3
COc1ccc(C#Cc2ccc3c(c2)O[C@@H](CN(C)C(=O)Nc2cccc(OC)c2)[C@H](C)CN([C@@H](C)CO)S3(=O)=O)cc1 | 77 | - | . | - | 82
COc1cc(-c2coc3c(C(=O)NCc4ccc(C(F)(F)F)cc4)cccc23)ccc1O | 54 | - | . | - | -
COc1ccc(/C(C)=N/NC(=O)Cc2cc(=O)[nH][nH]2)cc1OC | . | - | . | . | .
Cc1nn2c(N3CCN(C)CC3)c3c(nc2c1-c1ccccc1)CCCC3 | 58 | - | - | - | 45
COc1cc(OC)c2c(-c3ccccc3)cc(=O)oc2c1C(CCN1CCCCC1)c1ccc(N(C)C)cc1 (configuration not stated) | 68.3 | . | - | - | 55.3
CCOc1ccccc1NC(=O)C(CC(C)C)NC(=O)C1CCCCC1 (configuration not stated) | 50.5 | - | - | - | -
Nc1ccn([C@@H]2O[C@H](C(=O)N[C@H](CO)Cc3ccccc3)[C@@H](O)[C@H]2O)c(=O)n1 | . | - | . | - | .
CC1(C)Cc2c(C#N)c(SCC(=O)c3ccccc3)nc(N3CCOCC3)c2CS1 | 50.9 | - | - | - | 58.9
COC(=O)C=C1CCC2C3CCC4=CC(=O)C(Br)CC4(C)C3C(=O)CC12C (configuration not stated) | 63 | - | . | - | 85
COC(=O)COc1ccc(S(=O)(=O)NCc2ccco2)cc1 | . | - | - | - | .
Cc1cccc2nc(-c3ccccc3)c(-c3ccc(CN4CCC5(CC4)CNc4ccccc45)cc3)nc12 | . | - | . | . | .
Cc1ccc(NC(=O)Cn2nnc(-c3ccccc3NC(=O)c3cccs3)n2)cc1 | 56.5 | - | - | - | 70.6
CCC(C)(C)NC(=O)C(c1ccc(OC)cc1)N(CC1CCCO1)C(=O)CCC(=O)Nc1cc(C)on1 (configuration not stated) | 57 | - | - | - | 41
C=CCN1[C@H](Cc2ccccc2)COc2cc(N3CCSCC3)ccc2S1(=O)=O | . | - | . | . | .
O=C(Nc1ccccc1)c1ccc(NCC2CCCO2)c(S(=O)(=O)N2CCOCC2)c1 (configuration not stated) | 65.6 | - | - | - | 46.2
Cc1ccc(NC(=O)CSc2nnc(C)c(=O)n2N)cc1Cl | 50.8 | - | - | - | 44.4
c1ccc(-c2sc3ccccc3c2-c2ccc(OCCN3CCOCC3)cc2)cc1 | . | . | - | - | .
SMILES | H9c2 TAG inh | sPLA2-III inh | Efflux pump inh | MT1-MMP act inh | H9c2 TAG conf
Cc1c(C#N)c(O)n(CCO)c(=O)c1N=Nc1ccc2c(c1)COC2=O | 84.7 | - | - | - | 93.5
Cc1nn(CC(=O)Nc2c(F)c(F)cc(F)c2F)c(=O)c2cccn12 | . | - | - | - | .
CC(C)NC(=O)CCN1C(=O)c2ccccc2Sc2ncccc21 | . | - | - | - | .
CC(C)COc1ccc(C(=O)Nc2scc(-c3ccc(Cl)cc3Cl)c2C(N)=O)cc1 | 59.9 | - | - | - | -
C/C(=N\NC(=O)c1ccc(N(C)C)cc1)c1ccc(C)cc1C | . | - | - | - | .
CCC(C)(C)C1CCC2(CC1)NC(=O)N(CC(=O)NCCc1ccc(OC)c(OC)c1)C2=O (configuration not stated) | 52.6 | - | - | - | 50.2
CCN(C[C@H]1N[C@@](CC)(C(=O)OC)[C@H]2C(=O)N(Cc3ccccc3)C(=O)[C@@H]12)S(=O)(=O)c1ccc(C(C)(C)C)cc1 | 65.3 | - | - | - | 59.8
COCCN1C(=O)c2ccccc2C(C(=O)Nc2ccc3c(c2)OCCO3)C1c1ccc(F)cc1 (configuration not stated) | 57.2 | - | - | - | -
COc1cc(C(C)=O)ccc1Oc1ncnc2c1cnn2-c1ccc(F)cc1 | . | - | - | - | .
COc1cccc(-c2sc3ccc(OC)cc3c2-c2ccc(O)cc2)c1 | - | - | - | - | .
OCCCN=C1CCCc2c1[nH]c1ccc(Cl)cc21 | - | - | - | - | .
CCCCCCN(C(=O)CCCCCN1C(=O)NC(c2ccc([N+](=O)[O-])cc2)C(C(=O)OCc2ccccc2)=C1C)C(C(=O)NCCCC)C1CCCCC1 (configuration not stated) | 65.9 | - | - | - | 55.9
C[C@@H]1ON(C)[C@H]2C[C@H]3c4[nH]c5cccc(-c6ccc7c(c6)OCO7)c5c4CCN3C(=O)[C@@H]12 | . | - | . | . | .
C[C@H]1C(=O)N2[C@@H](C[C@]3(c4c[nH]c5ccccc45)c4ccccc4N(S(=O)(=O)c4ccccc4)[C@H]23)C(=O)N1C | . | - | . | . | .
CC1CCCCN1C(=O)COC(=O)c1ccc(=O)n(Cc2ccccc2)n1 (configuration not stated) | - | - | - | - | .
COc1ccc(N=C2C(=Nc3ccc(OC)cc3)N(c3ccc(OC)cc3)C(=S)N2C(=O)c2ccc(OC)cc2)cc1 | 54.2 | - | - | - | 99.1
CCOC(=O)c1c(CN2CCNCC2)nc2ccc(Cl)cc2c1-c1ccccc1 | 70 | - | . | - | 78
COc1ccc(N2CCN(CC(=O)Nc3nc(C)cs3)CC2)cc1 | . | - | - | - | .
O=C1NN(c2ccccc2)C(=O)/C1=C/c1ccc(Sc2cccc3ccccc23)o1 | . | - | - | - | .
CCOC(=O)C1=CC[C@@H](c2cc(OC)c(OC)c(OC)c2)N(S(=O)(=O)c2ccc(C)cc2)[C@H]1C(=O)OCC | - | - | - | - | .
COc1ccc(C(C(=O)NC(C)(C)C)N(Cc2cccs2)C(=O)CCC(=O)Nc2cc(C)on2)cc1 (configuration not stated) | 70 | - | - | - | 49
COC(=O)[C@]1(C)N[C@H](c2ccc(SC3CCCCC3)c(OC)c2)[C@@H]2C(=O)N(C)C(=O)[C@@H]21 | - | - | . | - | .
CCOC(=O)C1=CC[C@@H](c2ccccc2)N(S(=O)(=O)c2ccc(C)cc2)[C@H]1C=C(C)C | . | - | . | - | .
CCOc1ccccc1NC(=O)N1CCCC1C(=O)Nc1ccc(-n2cnnn2)c(C)c1 (configuration not stated) | 55.9 | - | - | - | -
C[C@@]12C(=O)Nc3ccc(Br)cc3C(=O)N1[C@H]1c3cc(Cl)ccc3OC[C@@H]1[C@@H]2c1ccccc1 | 52 | . | - | - | 64
